What was measured:
Type in all cases: functional
[1] = test system: MOLT-4; assay: Growth inhibition of human MOLT4 cells incubated for 48 hrs by sulforhodamine B assay; conditions: MOLT-4, 48 h
Outline: (§1)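 Run in the NCI-60 human tumour cell line panel with dose-response testing. GI50 was determined for each cell line from its dose-response data.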

[2] = test system: A549; assay: Growth inhibition of human A549/ATCC cells incubated for 48 hrs by sulforhodamine B assay; conditions: A549, 48 h; outline: as §1
[3] = test system: HOP-92; assay: Growth inhibition of human HOP92 cells incubated for 48 hrs by sulforhodamine B assay; conditions: HOP-92, 48 h; outline: as §1
[4] = test system: NCI-H322M; assay: Growth inhibition of human NCI-H322M cells incubated for 48 hrs by sulforhodamine B assay; outline: as §1
[5] = test system: NCI-H522; assay: Growth inhibition of human NCI-H522 cells incubated for 48 hrs by sulforhodamine B assay; conditions: NCI-H522, 48 h; outline: as §1
[6] = test system: HCC 2998; assay: Growth inhibition of human HCC2998 cells incubated for 48 hrs by sulforhodamine B assay; conditions: HCC 2998, 48 h; outline: as §1
[7] = test system: HCT-15; assay: Growth inhibition of human HCT15 cells incubated for 48 hrs by sulforhodamine B assay; conditions: HCT-15, 48 h; outline: as §1
[8] = test system: HT-29; assay: Growth inhibition of human HT-29 cells incubated for 48 hrs by sulforhodamine B assay; conditions: HT-29, 48 h; outline: as §1
[9] = test system: KM12; assay: Growth inhibition of human KM12 cells incubated for 48 hrs by sulforhodamine B assay; conditions: KM12, 48 h; outline: as §1
[10] = test system: SW-620; assay: Growth inhibition of human SW620 cells incubated for 48 hrs by sulforhodamine B assay; conditions: SW-620, 48 h
Outline: (§2)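 Tested in the NCI 60-human-tumour-cell-line screen using the five-dose format. GI₅₀ was derived from each cell line's dose-response. TGI and LC₅₀ were derived from the same dose-response data.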

[11] = test system: SF-295; assay: Growth inhibition of human SF295 cells incubated for 48 hrs by sulforhodamine B assay; conditions: SF-295, 48 h; outline: as §1
[12] = test system: SNB-19; assay: Growth inhibition of human SNB19 cells incubated for 48 hrs by sulforhodamine B assay; conditions: SNB-19, 48 h; outline: as §1
[13] = test system: U-251; assay: Growth inhibition of human U251 cells incubated for 48 hrs by sulforhodamine B assay; conditions: U-251, 48 h; outline: as §2
[14] = test system: Malme-3M; assay: Growth inhibition of human MALME-3M cells incubated for 48 hrs by sulforhodamine B assay; outline: as §1
[15] = test system: M14; assay: Growth inhibition of human M14 cells incubated for 48 hrs by sulforhodamine B assay; conditions: M14, 48 h; outline: as §1
[16] = test system: MDA-MB-435; assay: Growth inhibition of human MDA-MB-435 cells incubated for 48 hrs by sulforhodamine B assay; conditions: MDA-MB-435, 48 h; outline: as §1
[17] = test system: SK-MEL-2; assay: Growth inhibition of human SK-MEL-2 cells incubated for 48 hrs by sulforhodamine B assay; conditions: SK-MEL-2, 48 h; outline: as §1
[18] = test system: SK-MEL-28; assay: Growth inhibition of human SK-MEL-28 cells incubated for 48 hrs by sulforhodamine B assay; conditions: SK-MEL-28, 48 h; outline: as §1
[19] = test system: UACC-62; assay: Growth inhibition of human UACC62 cells incubated for 48 hrs by sulforhodamine B assay; conditions: UACC-62, 48 h; outline: as §2
[20] = test system: IGROV-1; assay: Growth inhibition of human IGROV1 cells incubated for 48 hrs by sulforhodamine B assay; conditions: IGROV-1, 48 h; outline: as §1
[21] = test system: OVCAR-8; assay: Growth inhibition of human OVCAR8 cells incubated for 48 hrs by sulforhodamine B assay; conditions: OVCAR-8, 48 h; outline: as §1
[22] = test system: NCI/ADR-RES; assay: Growth inhibition of human NCI/ADR-RES cells incubated for 48 hrs by sulforhodamine B assay; outline: as §1
[23] = test system: SK-OV-3; assay: Growth inhibition of human SKOV3 cells incubated for 48 hrs by sulforhodamine B assay; conditions: SK-OV-3, 48 h; outline: as §1
[24] = test system: CAKI-1; assay: Growth inhibition of human Caki1 cells incubated for 48 hrs by sulforhodamine B assay; conditions: CAKI-1, 48 h; outline: as §1
[25] = test system: PC-3; assay: Growth inhibition of human PC3 cells incubated for 48 hrs by sulforhodamine B assay; conditions: PC-3, 48 h; outline: as §1
[26] = test system: MCF7; assay: Growth inhibition of human MCF7 cells incubated for 48 hrs by sulforhodamine B assay; conditions: MCF7, 48 h; outline: as §1
[27] = test system: MDA-MB-231; assay: Growth inhibition of human MDA-MB-231 cells incubated for 48 hrs by sulforhodamine B assay; conditions: MDA-MB-231, 48 h; outline: as §1
[28] = test system: Hs-578T; assay: Growth inhibition of human Hs578T cells incubated for 48 hrs by sulforhodamine B assay; outline: as §1
[29] = test system: T47D; assay: Growth inhibition of human T47D cells incubated for 48 hrs by sulforhodamine B assay; outline: as §2
[30] = test system: MDA-MB-468; assay: Growth inhibition of human MDA-MB-468 cells incubated for 48 hrs by sulforhodamine B assay; conditions: MDA-MB-468, 48 h; outline: as §1
[31] = read-out: pLC50 (the source's name) (converted)

For `COC(=O)/C=C1\CC[C@H]2[C@@H](CC(=O)[C@H]3C(C)(C)[C@@H](O)CC[C@]23C)[C@H]1C`, the GI50 [1] was 0.813 µM, the LC50 [1] was over 34.7 µM and the TGI ([1]; read-out: pTGI (converted)) was 2.14 µM. It also gave a GI50 [2] of 0.603 µM, an LC50 [2] of 2.09 µM and a TGI ([2]; read-out: pTGI (converted)) of 1.12 µM. It also gave a GI50 [3] of 5.75 µM, an LC50 [3] of over 34.7 µM and a TGI ([3]; read-out: pTGI (converted)) of 23.4 µM. It also gave a GI50 [4] of 1.35 µM, an LC50 [4] of over 34.7 µM and a TGI ([4]; read-out: pTGI (converted)) of 9.55 µM. For the same compound, the GI50 [5] was 0.741 µM, the LC50 [5] was 27.5 µM and the TGI ([5]; read-out: pTGI (converted)) was 2.29 µM. The GI50 [6] was 10.7 µM, the LC50 [6] was over 34.7 µM and the TGI ([6]; read-out: pTGI (converted)) was over 34.7 µM. For the same compound, the GI50 [7] was 4.07 µM, the LC50 [7] was 30.2 µM and the TGI ([7]; read-out: pTGI (converted)) was 11 µM. It also gave a GI50 [8] of 2.24 µM, a CC50 [8, 31] of over 34.7 µM and a TGI ([8]; read-out: pTGI (converted)) of 10.7 µM. For the same compound, the GI50 [9] was 11 µM, the LC50 (concentration killing 50% of cells) [9] was over 34.7 µM and the TGI ([9]; read-out: pTGI) was over 34.7 µM. The GI50 [10] was 1.74 µM, the LC50 [10] was over 34.7 µM and the TGI ([10]; read-out: pTGI (converted)) was 10 µM. For the same compound, the GI50 [11] was 1.45 µM, the LC50 [11] was over 34.7 µM and the TGI ([11]; read-out: pTGI (converted)) was 7.59 µM. For the same compound, the GI50 [12] was 9.33 µM, the LC50 [12] was over 34.7 µM and the TGI ([12]; read-out: pTGI (converted)) was over 34.7 µM. For the same compound, the GI50 [13] was 1.7 µM, the LC50 [13] was 19.5 µM and the TGI ([13]; read-out: pTGI (converted)) was 6.76 µM. It also gave a GI50 [14] of 1.48 µM, an LC50 [14] of 24.5 µM and a TGI ([14]; read-out: pTGI (converted)) of 7.08 µM. The GI50 [15] was 10 µM, the LC50 [15] was over 34.7 µM and the TGI ([15]; read-out: pTGI (converted)) was over 34.7 µM. For the same compound, the GI50 [16] was 8.51 µM, the LC50 [16] was over 34.7 µM and the TGI ([16]; read-out: pTGI (converted)) was over 34.7 µM. For the same compound, the GI50 [17] was 7.41 µM, the LC50 (concentration killing 50% of cells) [17] was over 34.7 µM and the TGI ([17]; read-out: pTGI (converted)) was 28.8 µM. It also gave a GI50 [18] of 9.33 µM, an LC50 [18] of over 34.7 µM and a TGI ([18]; read-out: pTGI (converted)) of 33.1 µM. For the same compound, the GI50 [19] was 5.62 µM, the LC50 [19] was over 34.7 µM and the TGI ([19]; read-out: pTGI (converted)) was 16.6 µM. The GI50 [20] was 3.8 µM, the LC50 [20] was over 34.7 µM and the TGI ([20]; read-out: pTGI (converted)) was 22.4 µM. It also gave a GI50 [21] of 1.38 µM, an LC50 [21] of over 34.7 µM and a TGI ([21]; read-out: pTGI (converted)) of 7.24 µM. For the same compound, the GI50 [22] was 1.2 µM, the CC50 [22, 31] was over 34.7 µM and the TGI ([22]; read-out: pTGI (converted)) was 6.61 µM. For the same compound, the GI50 [23] was 8.51 µM, the LC50 [23] was over 34.7 µM and the TGI ([23]; read-out: pTGI (converted)) was 22.9 µM. For the same compound, the GI50 [24] was 1.38 µM, the LC50 [24] was over 34.7 µM and the TGI ([24]; read-out: pTGI (converted)) was 6.76 µM. For the same compound, the GI50 [25] was 3.16 µM, the CC50 [25, 31] was over 34.7 µM and the TGI ([25]; read-out: pTGI (converted)) was 15.8 µM. The GI50 [26] was 1.62 µM, the CC50 [26, 31] was over 34.7 µM and the TGI ([26]; read-out: pTGI) was over 34.7 µM. For the same compound, the GI50 [27] was 10.2 µM, the LC50 [27] was over 34.7 µM and the TGI ([27]; read-out: pTGI (converted)) was over 34.7 µM. It also gave a GI50 [28] of 0.955 µM, an LC50 [28] of over 34.7 µM and a TGI ([28]; read-out: pTGI (converted)) of 3.39 µM. It also gave a GI50 [29] of 5.37 µM, an LC50 [29] of over 34.7 µM and a TGI ([29]; read-out: pTGI (converted)) of 21.9 µM. The GI50 [30] was 10 µM, the CC50 [30, 31] was over 34.7 µM and the TGI ([30]; read-out: pTGI (converted)) was over 34.7 µM.
